A selection: hits, their analogues and other compounds. The true share with any hit is near 3.3%.
mABHD4 FP – ABHD4 (mouse) inhibition, primary FP screen; purified mABHD4, FP-Rh probe fluorescence polarization; inhibition, % at 8.92 µM; 0.54% of 370,000 active; AID 720543;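 active = inhibition exceeding the mean over every tested compound plus 3 SD, cut at about 30% in these data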;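 also: 0% = plate median of compound wells and 100% = S159A mutant with DMSO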
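Assay system: mouse ABHD4 enzyme, wild type / Also added: fluorescent activity-based probe FP-Rh / Doses: single nominal dose of 8.92 µM, 0.89% DMSO final / Timing: 45 min compound pre-incubation plus 60 min probe step, 25 °C / Signal: FP readout, ex 525 nm / em 598 nm / Control set: S159A mutant/DMSO as 100%, compound-well median as 0%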
TCR-CD3 inh – blocks the human TCR-CD3 interaction. 0.37% of 360,000 active. inhibition, % at 9.4 µM. TAMRA-labeled TCR probe fluorescence, biochemical; in the data active = inhibition above about 19%;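 also: recombinant mutant TCR 2C K166C tagged with TAMRA read by polarization; 0% = receptor in buffer alone and 100% = receptor with positive control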
SIAE primary – inhibitors of human sialic acid acetylesterase SIAE; Q9HAT2; SIAE FP-Rh probe binding, fluorescence polarization; inhibition, % at 9.66 µM; 0.69% of 370,000 active;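 active = inhibition above a cutoff: mean of compounds within the control limits plus 3 SD of those, cut at about 17% in these data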;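 also: 0% = plate median of compound wells and 100% = probe without SIAE protein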
rCAG binder – r(CAG) repeat RNA binding; TO-PRO-1 dye displacement fluorescence; inhibition, % at 3 µM; 1.3% of 370,000 active; AID 651821;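 active = inhibition above the plate cutoff, the mean of all test compounds on that plate plus 3 SD, cut at about 35% in these data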;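 also: 0% = DMSO alone and 100% = 100 µM mitoxantrone as full dye displacement; higher means more dye released from RNA so lower well fluorescence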
PRMT1 inh – blocks human protein arginine methyltransferase 1; Q99873; 1.3% of 370,000 active; recombinant PRMT1, activity-based probe fluorescence polarization; inhibition, % at 2.79 µM;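 active = inhibition above about 21% made by adding two undisclosed values, limit read from the data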
Target sequence (Q99873 whole entry, looked up): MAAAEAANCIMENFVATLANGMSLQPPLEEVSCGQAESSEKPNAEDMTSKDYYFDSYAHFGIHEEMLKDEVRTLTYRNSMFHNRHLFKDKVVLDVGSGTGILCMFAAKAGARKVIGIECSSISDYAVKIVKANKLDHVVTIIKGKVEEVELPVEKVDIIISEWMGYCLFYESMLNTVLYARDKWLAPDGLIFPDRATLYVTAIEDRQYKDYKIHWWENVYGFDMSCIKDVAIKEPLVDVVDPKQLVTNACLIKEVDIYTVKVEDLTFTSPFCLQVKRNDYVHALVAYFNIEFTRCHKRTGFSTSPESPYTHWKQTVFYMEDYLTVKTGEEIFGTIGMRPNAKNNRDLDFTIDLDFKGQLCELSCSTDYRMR
rCAG binder conf – r(CAG) RNA repeat binding, confirmation. shares compounds with rCAG binder. TO-PRO-1 dye displacement fluorescence. inhibition, % at 3 µM. 70% of 4,300 active;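 active = inhibition above a per-plate cutoff, the mean inhibition of sample wells plus 3 SD, cut at about 35% in these data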;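 also: loss of TO-PRO-1 fluorescence as compound displaces dye from 1x1 AA loop RNA; 0% = DMSO only wells and 100% = 100 µM mitoxantrone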
dCAG dye counter – counter-screen for rCAG RNA binders: DNA CAG dye complex inhibitors | shares compounds with rCAG binder | d(CAG) DNA oligo TO-PRO-1 dye displacement, fluorescence | inhibition, % at 3 µM | 94% of 4,300 active | AID 652068;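 active = inhibition above its plate's cutoff, the mean test-well inhibition plus 3 SD, cut at about 4.8% in these data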;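 also: 0% = DNA dye mix with DMSO and 100% = 100 µM mitoxantrone; hits displace the dye from DNA and so lower well fluorescence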
DNA CAG DR – counter-screen for rCAG binders: inhibitors of DNA CAG TO-PRO-1 complex; shares compounds with rCAG binder; DNA CAG/GTC duplex TO-PRO-1 dye displacement fluorescence; IC50, µM; 20% of 250 active; in the data active = IC50 below about 10 µM
Numbers without * were called inactive; i = inactive; nt = not tested or not shown.

SMILES | mABHD4 FP | TCR-CD3 inh | SIAE primary | rCAG binder | PRMT1 inh | rCAG binder conf | dCAG dye counter | others
COc1cc(NS(=O)(=O)c2ccc(NC(=S)NC(=O)c3ccc(F)c(F)c3)cc2)nc(OC)n1 | 0 | -2 | -5 | 49* | 0 | 54* | 12* | DNA CAG DR=>30
O=C1/C(=C/c2cccs2)SC(=S)N1NS(=O)(=O)c1ccccc1 | -8 | -5 | -8 | 54* | 10 | 30 | 6.8*
Cc1[nH]n(-c2ccccc2)c(=O)c1C1(C(F)(F)F)C(=O)N(c2ccccc2)C2=C1C(=O)CC(C)(C)C2 (stereo unspecified) | 1 | -9 | 3 | 36* | 1 | 22 | 7.3*
COc1ccc(C(=O)N2CCC(Oc3cccnc3)CC2)c(OC)c1 | 10 | nt | 5 | 1 | 4 | nt | nt
Cc1nnc(SCC(=O)Nc2nccs2)n(N)c1=O | 3 | -2 | -4 | 1 | -1 | nt | nt
CC(=O)CC[C@H]1CC[C@]2(CCCN(C(=O)c3ccc4ccccc4n3)C2)O1 | 2 | nt | -4 | -1 | 0 | nt | nt
Cc1cc(NS(=O)(=O)c2ccc(NC(=O)c3cc(-c4ccccc4Cl)nc4ccccc34)cc2)no1 | -43 | 5 | -6 | 75* | 1 | 72* | 39*
C[C@@H]1CN([C@H](C)CO)C(=O)CCCn2cc(nn2)CO[C@H]1CN(C)C(=O)Nc1ccc(-c2cccs2)cc1 | -7 | 4 | 0 | 5 | -4 | nt | nt
O=C(c1ccco1)[C@@H]1[C@@H]2C(=O)N(c3ccc(Br)cc3)C(=O)[C@@H]2C2c3ccccc3C=CN21 (stereo partly specified) | -14 | 8 | -16 | 38* | 25* | 29 | 16*
CCOc1ccc2[nH]c(C(=O)N/N=C/c3ccc(OC)cc3)cc2c1 | -7 | 1 | 0 | 14 | 2 | nt | nt
O=C(Nc1ccc(Cl)c(S(=O)(=O)Nc2ccccc2Cl)c1)c1cccs1 | -67 | 8 | -64 | 48* | 0 | 29 | 11*
CCc1nnc(NC(=O)Nc2ccc(Cl)cc2)s1 | -2 | 10 | -6 | 39* | 2 | 9 | 12*
Cc1ccc(S(=O)(=O)N2[C@@H](c3ccccc3F)C(C(=O)O)=CC[C@H]2c2cccc(Cl)c2)cc1 | 8 | 3 | 0 | 13 | -1 | nt | nt
OC(c1ccccc1)(c1ccccc1)C1CCN(CCCOc2ccc(Br)cc2)CC1 | 14 | nt | -1 | 1 | -3 | nt | nt
CC(C)N1CCC1(C)C(=O)Nc1cccc(C#N)c1 (stereo unspecified) | -2 | 3 | 0 | 0 | -2 | nt | nt
Cn1nnnc1SCC(=O)Nc1nc2c(s1)CCCC2 | -2 | -3 | -5 | 1 | -1 | nt | nt
COc1ccc(/C=C2\SC(=S)N(NS(=O)(=O)c3ccccc3)C2=O)c(OC)c1 | 1 | -7 | -1 | 39* | 8 | 74* | 34* | DNA CAG DR=i
COc1ccc(CN2c3ccccc3C(=O)CS2(=O)=O)cc1OC | -21 | -3 | -5 | 35* | -2 | 13 | 6.5*
CCS(=O)(=O)C1=NN2C(=N)/C(=C\c3ccc(OCCOc4cccc(OC)c4)c(OC)c3)C(=O)N=C2S1 | -10 | 2 | -21 | 49* | -2 | 91* | 76*
O=C(CCN1C(=O)/C(=C\c2cccs2)SC1=S)Nc1ccc(C(=O)O)cc1 | -22 | -6 | -5 | 55* | 0 | 40* | 11*
Cc1ccc(-c2cc(C(=O)Nc3ccc(S(=O)(=O)Nc4nccs4)cc3)c3ccccc3n2)c(C)c1 | -93 | -5 | -18 | 68* | 19 | 71* | 30* | DNA CAG DR=i
O=C(CSc1nnc(-c2ccccc2)n1-c1ccccc1)Nc1cccc2ccccc12 | -3 | nt | -2 | 6 | -4 | nt | nt
O=Cc1ccc([B-](F)(F)F)o1 | 6 | -2 | 8 | 2 | -2 | nt | nt

Compound activity (PubChem)
